Assay results as given in the EternaBench riboswitch data.

Test system: MS2 coat protein
Assay: apparent Kd, MS2 coat protein; higher = weaker binding; RNA-MaP array; FMN 200 µM where present
Outline: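 Binding was read on Illumina sequencing-chip clusters where stalled E. coli RNA polymerase had transcribed each design. A titration of SNAP-549-labelled MS2 coat protein began at 0.7 or 1.5 nM and doubled to 3 µM, once without ligand and once with constant ligand, in 100 mM Tris-HCl pH 7.5, 80 mM KCl, 4 mM MgCl2, BSA, DTT, yeast tRNA and Tween-20. The apparent Kd is the median of filtered per-cluster binding-curve fits, based on green signal normalised to red-channel RNA signal and control-cluster median Fmax.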

[1] = designed as: OFF switch for flavin mononucleotide, no ligand
[2] = ligand present: flavin mononucleotide, designed as: OFF switch for flavin mononucleotide
[3] = designed as: ON switch for flavin mononucleotide, no ligand
[4] = ligand present: flavin mononucleotide, designed as: ON switch for flavin mononucleotide

| Sequence | apparent Kd [1] [nM] | apparent Kd [2] [nM] | apparent Kd [3] [nM] | apparent Kd [4] [nM] |
| --- | --- | --- | --- | --- |
| AAGUAUAGAGGAUAUAGUGAGUACUACAUGAGGAUCACCCAUGUUCUUCAAAACGUAUUUCUAGAAGGCUGUUAAA | 45.3 | 86.7 | – | – |
| CCUCCCUGAGGAUAUCCACCCUCAUACAUGAGGAUCACCCAUGUUCAACCCUGGGUUCCCGGAGAAGGCAGCUUCC | 260 | 263 | – | – |
| AGCGAACAGGCUAACAUGAGGAUCACCCAUGUGGACUCAUGGUAGGAUAUCGGGAAGGAGGAAACCGAGAAGGGCCGGUGAGCG | – | – | 150 | 70.8 |
| UUAAUUAUACAAGGAUAUCUAUUGUAGUUUCGACUUACAUGAGGAUCACCCAUGUUUUUAUGUUUAGAGAAGGUGUAUUUUCAG | – | – | 104 | 77.3 |
| GUAGCAUACAGAGGAUAUUCAAACGACAAAAGUCGACAUGAGGAUCACCCAUGUGGCGAAAGCCGGGAGAAGGCUGAAUGCUAC | – | – | 15 | 12 |
| CGUAGGAUCCAGAAGGCAUGAAACAUGAGGAUCACCCAUGUCAAAGACAUGAGGAUAUGGAUCCUACGAAAAGUGCGAAAGCAC | – | – | 4.1 | 3.15 |
| UGUCGGAGCAGAGGAUAUUACAUGAGGAUCACCCAUGUAUUAACCAAUAGCUGGAAACAGCAAUGUAAGAAGGCUGCUCCGACA | 5.11 | 7.87 | – | – |
| ACGGAACAUGAGGAUCACCCAUGUAUCUGAGAUAAGCUCUCGCAGGAUAUUGAGAGAAGCCUAUUCGAGAAGGGUGACAGCAAA | – | – | 90.1 | 30.1 |
| CCGGAAAUAGAGGAUAUCGUACUGGAUACAGUACGAGAAGGCUAUACAUGAGGAUCACCCAUGUGUCCUACCGG | 16.9 | 36 | – | – |
| GUAGGCGACCAGAAGGGUGACAUGAGGAUCACCCAUGUAGAUGUGUUCCCGCUUGGGAGCCGUCCACAGGAUAUGGUUGCUUAG | – | – | 66.5 | 42.5 |
| CCAGAUAUGUAAGGAUAUAUAGUGGAAUACACUAUAGAAGGUAUGUGAGAACAUGAGGAUCACCCAUGUCAUUGGAUAUCUGGA | – | – | 37.1 | 39.3 |
| AAUUCACAUGAGGAUCACCCAUGUCAGGAUAUGGUUUCACGUUUUUCUUUUCUUGAUUCCAGAAGGGACAGCUA | 65.6 | 82 | – | – |
| UUUCCACAUGAGGAUCACCCAUGUAAGGAUAUGUAGCGCGGGCUGGUGUCCGAGUGUUACAGAAGGUGCUGGCG | 26.3 | 33.7 | – | – |
| AAACACGGACAUGAGGAUCACCCAUGUGGCGAAAGCCUUGGAAGAAGGCCGAUAGCAAAGCUAUCGGAGGAUAUUCAUACCGUG | – | – | 17.2 | 5.78 |
| GUCAGCUCGUGAGGAUAUACAUGUGCUGGAUACAGCAUUAUAUUUUUCACAUGAGGAUCACCCAUGUAGAAGGCACGAGCUGAU | 16.6 | 29.9 | – | – |
| UGCACCAACGAGAAGGCACAGAUCCAGCUCUUGACAUGAGGAUCACCCAUGUGAGGAUAUCGUAGGUGCGCAUUGGGACAAUCU | 11.9 | 103 | – | – |
| UCUGGUCGAGGAUAUACAUAACGUGCUUCGGCACGAGAUCUACAUGAGGAUCACCCAUGUAGAAGGCGACCAGA | 16.7 | 46.7 | – | – |
| GCGAUUUUGUAGAAGGUACGUGAUUAGACAAAGUAAGGAUAUACUGACAUGAGGAUCACCCAUGUAUUAAUAGUUAACAGUCGC | – | – | 25.4 | 14.9 |
| CUGGGCCAGGAGAAGGGCUAGAGUGUGAUAUAUUUGCCCGCGAGCACAUGAGGAUCACCCAUGUAGCAGGAUAUCCAAGCCGGU | 8.38 | 15.8 | – | – |
| AAUGCGGCAGGAUAUACAUGAGGAUCACCCAUGUAGAUCAGAUAUAUGGUCGAACCAUGUAGAAGGGCCGCAAA | 34.3 | 129 | – | – |
| UAAUAAUAGCAAGGAUAUGGUUAUUAUAAUAUACCAGAAGGUGCACAUGAGGAUCACCCAUGUUUUAUAAUUUGUAAUUUAAAU | 30.7 | 27.3 | – | – |
| AGCUGUGGCCGAGGAUAUCUAUUAAUCCAAACCGAAAUAUAAUCGGACAUGAGGAUCACCCAUGUAGAGAAGGCGGUCUCAGCA | 72 | 77.2 | – | – |
| AGGAUCCUAUCAAGACAAAUGUACAUGAGGAUCACCCAUGUGCAGGAUAUAGCUAGUUACGGUGGUUAGAAGGGCACGCCAAAA | 8.98 | 13.3 | – | – |
| CAAUUUAUAUCAGGAUAUACAAUACAAUUAUUAGUAGAAGGGAUUAAUACAUGAGGAUCACCCAUGUCAUGUGUCAUAAUAACC | 22.6 | 18.1 | – | – |
| GAGUAGUAAGGAUAUGUCUCUGGUGGCUACGGUCACUAGAGGCAGAAGGUACAUGAGGAUCACCCAUGUUUUUU | 17.2 | 19.3 | – | – |
| ACCGUAUGAACAUGAGGAUCACCCAUGUAUUCGAAAAGGAAUGAGGAUAUCGAUAGCAAAGCUAUCGAGAAGGCAUGGGACGGU | – | – | 255 | 60.4 |
| GGUGGCCGAGGAUAUACGGACGUGUCGCCGGGUGUCGUGGGACAUGAGGAUCACCCAUGUAGAAGGUGGUUGUC | 187 | 147 | – | – |
